Screening results (PubChem BioAssay)
CASP6 VEID inh: caspase-6 (human) enzyme inhibition. 350,000 compounds, 0.53% hits. purified caspase-6, Z-VEID-R110 cleavage fluorescence. inhibition, % at 12.5 µM. P55212;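 active means mean inhibition across replicates at least about 35%, with every replicate also reaching that limit, limit read from the data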;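 further: 0% = median of neutral control wells and 100% = no fluorescence left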
Target sequence (P55212 24-179 limits assumed): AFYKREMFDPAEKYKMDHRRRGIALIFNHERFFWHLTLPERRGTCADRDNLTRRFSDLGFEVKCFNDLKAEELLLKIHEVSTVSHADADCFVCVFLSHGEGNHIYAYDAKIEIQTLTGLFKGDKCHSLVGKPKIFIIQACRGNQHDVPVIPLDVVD
Target sequence (P55212 194-293 limits assumed): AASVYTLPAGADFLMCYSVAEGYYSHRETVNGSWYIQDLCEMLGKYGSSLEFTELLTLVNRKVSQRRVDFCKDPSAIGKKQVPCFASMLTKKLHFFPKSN
Scp-1 inhibitor: Scp-1 (human) phosphatase inhibition | Recombinant Scp1, phosphopeptide, malachite green phosphate absorbance | inhibition, % at 20 µM | 340,000 compounds, 0.88% hits | AID 493091;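 active means inhibition above about 50% at 20 µM, limit read from the data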;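 further: plate controls were DMSO wells with enzyme for no effect and wells lacking enzyme for full effect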
Target sequence (Q9GZU7 76-261 limits assumed): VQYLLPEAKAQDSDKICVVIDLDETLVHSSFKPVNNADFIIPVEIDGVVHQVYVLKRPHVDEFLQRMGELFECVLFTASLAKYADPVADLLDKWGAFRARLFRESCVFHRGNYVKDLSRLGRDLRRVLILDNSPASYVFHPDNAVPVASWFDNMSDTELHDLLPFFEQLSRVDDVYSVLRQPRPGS
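Test system: SCP-1 phosphatase catalytic domain, residues 76-261 | Compound dosing: One concentration, 20 µM, with 1.0% DMSO | Schedule: 45 min room-temperature reaction, 5 min colour, 30 min stabiliser | Detection: Absorbance at 630 nm | Read-out basis: % inhibition of SCP-1 phosphate liberation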
SUMO1-SIM PPI: modulators of human SUMO1-mediated protein-protein interactions; P63165; SUMO1 binding to a labelled peptide, TR-FRET, 1 h; inhibition, % at 20 µM; 360,000 compounds, 0.33% hits; in the data active means inhibition above about 37%
Target sequence (P63165 whole entry, looked up): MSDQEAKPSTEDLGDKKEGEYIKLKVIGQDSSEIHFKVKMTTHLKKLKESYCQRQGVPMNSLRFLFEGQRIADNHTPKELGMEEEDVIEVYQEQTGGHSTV
STEP block: blocks human striatal-enriched tyrosine phosphatase; recombinant STEP, OMFP fluorogenic substrate, fluorescence; inhibition, % at 20 µM; 360,000 compounds, 0.25% hits; AID 588621;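 active means inhibition at 20 µM, scaled per plate between control wells, above about 37%, limit read from the data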;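 further: 0% = DMSO with enzyme and substrate and 100% = substrate only without enzyme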
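System: STEP (striatal-enriched tyrosine phosphatase) enzyme, cell-free; medium: Bis-Tris pH 6.0 buffer with DTT, detergent; dosing: 20 µM, 1% DMSO; times: reaction 20 min, ambient temperature; detection: fluorescence, 480/540 nm; read-out basis: normalized % inhibition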
DNMT1 inh: blocks human DNA methyltransferase DNMT1; P26358; DNMT1 molecular beacon, Hinp1I cleavage, fluorescence; inhibition (reported as % activation of signal), % at 10 µM; 360,000 compounds, 0.83% hits; AID 588458; in the data active means inhibition above about 50%
LMPTP block: LMPTP (human) inhibition; P24666; recombinant LMPTP-A, OMFP fluorogenic substrate, fluorescence intensity; inhibition, % at 20 µM; 360,000 compounds, 0.22% hits;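 active means compounds that cut the enzyme signal by at least half of the control window in the single-dose screen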;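 further: plate controls were DMSO wells with enzyme plus substrate for no effect and substrate without enzyme for full effect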
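Assay system: LMPTP-A phosphatase enzyme | Input: 0.625 nM enzyme | Also added: Fluorogenic phosphatase substrate OMFP at 400 µM final | Compound dosing: One test concentration per compound, 20 µM, with 3% DMSO overall | Schedule: 50 min enzyme reaction at room temperature, protected from light | Signal: Fluorescence intensity | Benchmarks: no-enzyme and uninhibited controls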
DNMT1 interf DR: shows spectral interference in the DNMT1 beacon assay; shares compounds with DNMT1 inh; 200 tested, under 10 active; IC50, µM; molecular beacon fluorescence, spectral interference counter-screen; call rule not given here
DNMT1 confirm: DNMT1 inhibition confirmation, single concentration | inhibition, % at 10 µM | shares compounds with DNMT1 inh | AID 602385 | DNMT1 molecular beacon HinP1I cleavage, fluorescence | 2,300 compounds, 8% hits;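 active means average inhibition of at least 30% in the single-concentration confirmation test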
Beacon interf: beacon fluorescence artifact counter-screen; shares compounds with DNMT1 inh; DNMT1 molecular beacon spectral interference counterscreen, fluorescence 485/520; activation (fluorescence interference), % at 10 µM; 2,300 compounds, 1% hits; AID 602387;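 active means activation of at least 30% at 10 µM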;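 further: DNMT1 catalytic domain with a HinP1I cleavage step and a FAM/dabcyl DNA beacon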
Numbers without * were called inactive. Sampled rows, rich in hits. Any-hit rate of the full collection: about 1.7%.

CC(C)N1C(=O)/C(=C/C=C/c2ccco2)C(=O)N(Cc2ccco2)C1=O was read as Scp-1 inhibitor 70*, SUMO1-SIM PPI 8, STEP block 2, DNMT1 inh 109*, LMPTP block 5, DNMT1 interf DR >99, DNMT1 confirm 27 and Beacon interf 0.
`O=C1NCN(c2ccccc2)C12CCN(C(c1ccccc1OC(F)(F)F)c1nnnn1C1CCCCC1)CC2` (stereo unspecified) gave CASP6 VEID inh -2, SUMO1-SIM PPI 6, STEP block 2, DNMT1 inh -30 and LMPTP block 3.
For COc1nc2ccccc2c(=O)n1-c1ccc(C)cc1 the results were Scp-1 inhibitor -2, SUMO1-SIM PPI 3, STEP block -2, DNMT1 inh 88*, LMPTP block 1, DNMT1 confirm 1 and Beacon interf 3.
For COc1cccc(N2C(=O)/C(=C/c3ccc(C)o3)C(=O)NC2=S)c1 the results were CASP6 VEID inh 40*, Scp-1 inhibitor 39, SUMO1-SIM PPI 20, STEP block 4, DNMT1 inh 62*, LMPTP block 1, DNMT1 confirm 0 and Beacon interf 2.
For CCCNC(=O)c1c(N)n(CC2CCCO2)c2nc3ccccc3nc12 (stereo unspecified) the results were Scp-1 inhibitor 7, SUMO1-SIM PPI 44*, STEP block 5, DNMT1 inh 61*, LMPTP block 4, DNMT1 confirm 2 and Beacon interf 5.
`CC(C)C1(C)N=C(c2ncccc2C(=O)O)NC1=O` (stereo unspecified) gave CASP6 VEID inh 5, Scp-1 inhibitor -11, SUMO1-SIM PPI -2, STEP block -1, DNMT1 inh 94*, LMPTP block -2, DNMT1 confirm 2 and Beacon interf 3.
Screening CCN1C(=O)C(=C2C=C(C)N(Cc3ccco3)C(C)=C2)C(=O)N(CC)C1=S returned Scp-1 inhibitor -15, SUMO1-SIM PPI 2, STEP block 1, DNMT1 inh -2 and LMPTP block 1.
CC(C)OCCCNC(=O)c1c(N)n(CC2CCCO2)c2nc3ccccc3nc12 (stereo unspecified) was read as CASP6 VEID inh 55*, Scp-1 inhibitor 1, SUMO1-SIM PPI 40*, STEP block 4, DNMT1 inh 85*, LMPTP block 13, DNMT1 confirm 1 and Beacon interf 9.
For CN(C)c1ccc(/C=C/C=C/c2sc3ccccc3[n+]2C)cc1 the results were CASP6 VEID inh 6, Scp-1 inhibitor -4, SUMO1-SIM PPI -45, STEP block 4, DNMT1 inh -6 and LMPTP block 16.
Screening CC(C)c1ccc(N2C(=O)NC(=O)/C(=C\C=C\c3ccco3)C2=O)cc1 returned CASP6 VEID inh 30 and Scp-1 inhibitor 5.
CCCCn1nnnc1C(CCc1ccccc1)N1CCC(n2c(=O)[nH]c3ccccc32)CC1 (stereo unspecified) was read as CASP6 VEID inh 4, SUMO1-SIM PPI 3, STEP block 0, DNMT1 inh -3 and LMPTP block 5.
Screening CCOC(=O)c1c(-n2c(C)cc(C=C3C(=O)NC(=S)NC3=O)c2C)sc2c1CCCC2 returned Scp-1 inhibitor 9, SUMO1-SIM PPI 28, STEP block 3, DNMT1 inh 100*, LMPTP block 2, DNMT1 interf DR >99, DNMT1 confirm 29 and Beacon interf -8.
For COc1nc2ccccc2c(=O)n1-c1ccc(Cl)cc1 the results were CASP6 VEID inh -5, Scp-1 inhibitor -7, SUMO1-SIM PPI 0, STEP block -1, DNMT1 inh 15 and LMPTP block -1.
Screening COC(=O)C1=C(c2ccc(F)cc2OCc2ccccc2)C[C@@H]2CC[C@H]1N2C(=O)NC(C)C returned CASP6 VEID inh 2, Scp-1 inhibitor -6, SUMO1-SIM PPI -3, STEP block 0, DNMT1 inh -2 and LMPTP block 1.
Screening CCN1C(=O)C(=C/C=C/c2ccco2)C(=O)N(CC)C1=S returned CASP6 VEID inh 58*, Scp-1 inhibitor 55*, SUMO1-SIM PPI 19, STEP block -6, DNMT1 inh 101*, LMPTP block 6, DNMT1 confirm 12 and Beacon interf -3.
CCCCOCCCn1c(N)c(C(=O)OCCOC)c2nc3ccccc3nc21 was read as Scp-1 inhibitor 4, SUMO1-SIM PPI 40*, STEP block 1, DNMT1 inh 52*, LMPTP block 3, DNMT1 confirm 1 and Beacon interf 0.
O=C1NC(=O)N(Cc2ccccc2)C(=O)/C1=C/C=C/c1ccco1 was read as CASP6 VEID inh 39*, Scp-1 inhibitor -11, SUMO1-SIM PPI 19, STEP block 1, DNMT1 inh 90*, LMPTP block 2, DNMT1 confirm 2 and Beacon interf 1.
Screening O=C1NC(=S)N(c2ccccc2)C(=O)/C1=C/c1ccco1 returned CASP6 VEID inh 95*, Scp-1 inhibitor 93*, SUMO1-SIM PPI 54*, STEP block 40, DNMT1 inh 93*, LMPTP block 7, DNMT1 interf DR >99, DNMT1 confirm 82* and Beacon interf -11.
`C=CCSc1nc2c(c(-c3ccsc3)c1C#N)CN(C)CC2` gave CASP6 VEID inh -5, Scp-1 inhibitor -4, SUMO1-SIM PPI -44, STEP block 1, DNMT1 inh 52*, LMPTP block 23, DNMT1 confirm 2 and Beacon interf 3.
`Cc1ccccc1-c1ccc([C@@H]2[C@H](CO)N3CCCCN(C(=O)Cc4ccccn4)C[C@@H]23)cc1` gave CASP6 VEID inh 0.
For Cc1nccn1Cc1ccc(Cl)nc1 the results were CASP6 VEID inh 1, Scp-1 inhibitor -3, SUMO1-SIM PPI 3, STEP block -4, DNMT1 inh -4 and LMPTP block 2.
`CCOC(=O)C1CCN(/C=C2/C(=O)NC(=O)N(c3ccc(OCC)cc3)C2=O)CC1` gave CASP6 VEID inh -3, Scp-1 inhibitor -6, SUMO1-SIM PPI 2, STEP block -1, DNMT1 inh -3 and LMPTP block -1.
Screening Cc1ccc(N2C(=O)NC(=O)/C(=C\c3cc(C)n(-c4sc5c(c4C#N)CCCC5)c3C)C2=O)cc1 returned Scp-1 inhibitor 2, SUMO1-SIM PPI 51*, STEP block 3, DNMT1 inh 70*, LMPTP block 2, DNMT1 interf DR >99, DNMT1 confirm 20 and Beacon interf -5.
